Measured values published in ChEMBL document CHEMBL1143027, “An efficient synthesis of 3-fluoro-5-thio-xylofuranosyl nucleosides of thymine, uracil, and 5-fluorouracil as potential antitumor or/and antiviral agents” (Bioorg Med Chem, 2007).
Several values for one entry are separate records, joined by “and”; a condition that tells them apart may be missing. Identical values can stand only once.

Legend:
MCF7 [1] = test: Cytotoxicity against human MCF7 cells after 72 hrs; assay type: functional; conditions: MCF7, 72 h
Summary of the method: (§1)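 Cells grown in DMEM with 5% FCS and L-glutamine, then seeded in 96-well plates. Treated with 3-fold serial dilutions (initial 0.5 mg/mL; DMSO stocks, final DMSO <0.1%) for 72 h at 37 °C. Treated wells (n=2) compared with controls (n=24). CC50 read from the concentration–effect curve.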

[2] = Selectivity index, Ratio of CC50 for human Caco-2 cells to IC50 for rotavirus RF in human Caco2 cells after neutralization of virus in solution before infection; assay type: functional
Summary of the method: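 Ratio of Caco-2 CC50 (72 h crystal violet assay) to rotavirus IC50 from the 12 h pre-attachment neutralization assay.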

Rotavirus [3] = test: Antiviral activity against rotavirus RF infected human Caco-2 cells following viral attachment after 72 hrs; assay type: functional, organism-based; conditions: Caco-2, 72 h
Summary of the method: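 Washed Caco-2 monolayers exposed to rotavirus RF (1.5 TCID50/mL) for 1 h at 37 °C, 5% CO2 to allow attachment. Unbound virus washed off with plain DMEM, then 3-fold compound dilutions (initial 0.5 mg/mL) added at once. Infected wells (n=6) compared with virus-only controls (n=6). IC50 read from the curve.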

[4] = Selectivity index, Ratio of CC50 for human Caco-2 cells to IC50 for rotavirus RF infected human Caco2 cells after viral attachment; assay type: functional
Summary of the method: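 Ratio of Caco-2 CC50 (72 h crystal violet assay) to rotavirus IC50 from the post-attachment infectivity assay.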

H4 [5] = test: Selectivity index, Ratio of CC50 for human H4 cells to CC50 for human Caco-2 cells; assay type: functional
Summary of the method: (§2)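 Tumor selectivity index: CC50 on normal fetal intestinal H4 cells divided by CC50 on the named tumor line, both from the 72 h crystal violet cytotoxicity assay.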

Rotavirus [6] = test: Antiviral activity against rotavirus RF in human Caco-2 cells after neutralization of virus in solution pre-incubated with compound for 12 hrs before infection; assay type: functional, organism-based
Summary of the method: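 Rotavirus RF (grown on Caco-2 with trypsin, 1.5 TCID50/mL, 100 µL per well) pre-incubated 12 h with 3-fold compound dilutions (initial 0.5 mg/mL) in trypsin-containing DMEM, then added to Caco-2 monolayers at 37 °C, 5% CO2. Infected treated wells (n=6) compared with virus-only wells (n=6). IC50 read from the concentration–effect curve.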

H4 [7] = test: Selectivity index, Ratio of CC50 for human H4 cells to CC50 for human skin melanoma cells; assay type: functional; summary of the method: as §2
[8] = Cytotoxicity against human skin melanoma cells after 72 hrs; assay type: functional; conditions: Melanoma cell; summary of the method: as §1
Caco-2 [9] = test: Growth inhibition of human Caco-2 cells after 10 days; assay type: functional, cell-based; conditions: Caco-2, 240 h
Summary of the method: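 Caco-2 cells seeded at 10 cells/well in DMEM/10% FBS with 3-fold compound dilutions (initial 0.5 mg/mL), six wells per series. Incubated 10 days at 37 °C in a humidified incubator, then colonies counted. Colony number in treated wells (n=2) compared with controls (n=24). IC50 read from the concentration–effect curve.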

Caco-2 [10] = test: Cytotoxicity against human Caco-2 cells after 72 hrs; assay type: functional; conditions: Caco-2, 72 h; summary of the method: as §1
[11] = Cytotoxicity against human H4 cells after 72 hrs; assay type: cell-based
Summary of the method: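 H4 human fetal small intestine cells grown in DMEM with 5% fetal calf serum and L-glutamine (2 mmol/L). Cells were exposed to 3-fold serial dilutions starting at 0.5 mg/mL (DMSO stock, final DMSO <0.1%) at 37 °C for 72 h. Treated (n = 2) vs control (n = 24) wells; CC50 from concentration–effect curve.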

MCF7 [12] = test: Selectivity index, Ratio of CC50 for human H4 cells to CC50 for human MCF7 cells; assay type: functional; summary of the method: as §2

Structure (SMILES) | CC50 (MCF7 [1]) [µM] | Ratio CC50/IC50 [2] | IC50 (Rotavirus [3]) | Ratio CC50/IC50 [4] | Selectivity index (H4 [5]) | IC50 (Rotavirus [6]) | Selectivity index (H4 [7]) | CC50 [8] [µM] | IC50 (Caco-2 [9]) [µM] | CC50 (Caco-2 [10]) [µM] | CC50 at 72 h [11] [µM] | Selectivity index (MCF7 [12])
CC(=O)O[C@@H]1[C@@H](F)[C@@H](CSC(C)=O)O[C@H]1n1cc(C)c(=O)[nH]c1=O | 278 | 10 | 16.6 µM and 6 µg/mL | 3.33 | 2.5 | 2 µg/mL and 5.55 µM | 0.5 | 278 | 1.9 | 55.5 | 139 | 0.5
CC(=O)O[C@@H]1[C@@H](F)[C@@H](CSC(C)=O)O[C@H]1n1cc(F)c(=O)[nH]c1=O | 1370 | 3.33 | 16.5 µM and 6 µg/mL | 3.33 | 25 | 6 µg/mL and 16.5 µM | 83.2 | 16.5 | 16.5 | 54.9 | 1370 | 1
CC(=O)O[C@@H]1[C@@H](F)[C@@H](CSC(C)=O)O[C@H]1n1ccc(=O)[nH]c1=O | 289 | 3.33 | 17.3 µM and 6 µg/mL | 3.33 | 25 | 6 µg/mL and 17.3 µM | 83.5 | 17.3 | 5.8 | 57.8 | 1440 | 5
O=c1[nH]cc(F)c(=O)[nH]1 [FLUOROURACIL] | 769 | – | – | – | 10 | – | 83.4 | 46.1 | 1.5 | 384 | 3840 | 5
Cc1cn([C@H]2C[C@H](N=[N+]=[N-])[C@@H](CO)O2)c(=O)[nH]c1=O [ZIDOVUDINE] | – | 0.75 | 22.4 µM and 6 µg/mL | 2.5 | – | 20 µg/mL and 74.8 µM | – | – | – | – | – | –
